Source: PubChem BioAssay
Hits are enriched below; roughly 3.7% of the tested compounds scored in any of these assays.
KCNK9 block: KCNK9 potassium channel inhibitors, primary screen, HEK293 cells, thallium flux | Potassium channel subfamily K member 9 (Homo sapiens), Q9NPC2 | FluxOR thallium flux fluorescence; stronger effect = lower value | B-score at 10 µM | 310,000 compounds, 1.2% hits;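 active = ratio B-score over 3 SD below the library mean, with starting fluorescence within 5 SD of its mean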;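 also: negative B-score means less thallium flux so channel inhibition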
KCNK3 inh: human KCNK3 channel inhibitors, primary screen, CHO cells, FluxOR thallium flux, B-score. 340,000 compounds, 0.84% hits. Potassium channel subfamily K member 3 (Homo sapiens), O14649. B-score at 10 µM. FluxOR fluorescence; stronger effect = lower value;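 active = B-score under library mean minus 4 SD, starting fluorescence ratio at most library mean plus 5 SD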;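 also: more negative B-score means stronger inhibition of thallium flux through KCNK3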
KCNQ1 inh: inhibitors of human KCNQ1 channel, primary screen, cell-based, thallium flux, high-throughput; Potassium voltage-gated channel subfamily KQT member 1 (Homo sapiens), P51787; CHO-K1 KCNQ1, FluxOR thallium flux fluorescence; stronger effect = higher value; B-score at 10 µM; 310,000 compounds, 1.3% hits; AID 2642, 2010;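 active = compounds whose thallium flux B-score, printed positive for inhibition, exceeds three library SD while starting fluorescence stays within three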;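 also: channel opened by potassium depolarization with thallium stimulus after 20 min compound exposure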
Kir21 block: inhibitors of mouse Kir2.1 inward-rectifier potassium channel; HEK293-Kir2.1, FluxOR thallium flux fluorescence; stronger effect = lower value; B-score at 10 µM; 310,000 compounds, 0.85% hits; Inward rectifier potassium channel 2 (Mus musculus), P35561;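 active = fluorescence ratio B-score at or below minus 3 SD of library scores, with starting-brightness B-score within 2 SD, cut at about -4.2 in these data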;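 also: channel flux triggered by added potassium and thallium sulfate stimulus; B-score of peak minus minimum fluorescence over baseline after thallium stimulus; more negative B-score means stronger Kir2.1 block with less thallium influx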
Target sequence (P35561 whole entry, looked up): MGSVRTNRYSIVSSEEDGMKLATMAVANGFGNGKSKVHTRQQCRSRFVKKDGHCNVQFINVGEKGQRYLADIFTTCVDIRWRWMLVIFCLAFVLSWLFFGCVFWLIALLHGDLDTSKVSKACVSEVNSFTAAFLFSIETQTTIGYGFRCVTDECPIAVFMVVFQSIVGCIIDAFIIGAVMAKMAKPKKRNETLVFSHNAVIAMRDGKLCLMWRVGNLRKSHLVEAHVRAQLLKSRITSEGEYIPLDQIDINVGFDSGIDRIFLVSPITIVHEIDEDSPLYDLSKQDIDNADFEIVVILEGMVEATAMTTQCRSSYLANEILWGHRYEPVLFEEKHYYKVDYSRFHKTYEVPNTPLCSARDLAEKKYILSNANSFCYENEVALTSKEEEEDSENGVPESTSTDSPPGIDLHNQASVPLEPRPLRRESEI
hERG protect: hERG rescue from dofetilide block, primary screen, cell-based, CHO-hERG, FluxOR thallium flux, dofetilide IC70. Voltage-gated inwardly rectifying potassium channel KCNH2 (Homo sapiens), Q12809. activation (rescue from dofetilide block), less the hit threshold, % at 10 µM. 310,000 compounds, 0.51% hits. dofetilide IC70 present. AID 1511, 2009;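 active = activation above the mean of controls blocked by dofetilide plus 5 SD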;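 also: thallium influx through hERG after potassium depolarization seen as dye fluorescence rise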
KCNQ1 act: potentiators or activators of KCNQ1 channel, primary screen, cell-based, thallium flux, high-throughput; AID 2648, 2010; CHO-K1 KCNQ1, thallium flux FluxOR fluorescence; stronger effect = higher value; 310,000 compounds, 0.35% hits; B-score at 10 µM; Potassium voltage-gated channel subfamily KQT member 1 (Homo sapiens), P51787;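 active = fluorescence ratio B-score, a plate-corrected score, at least three library SD, with initial intensity B-score within 5 SD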
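Doses: Single concentration per compound, DMSO matched to controls | Test system: KCNQ1-transfected CHO-K1 cells | Timing: 90 min dye loading and 20 min compound exposure, both at room temperature | Measured by: Kinetic FluxOR thallium fluorescence, 10-s 1-Hz baseline, 110-s post-stimulus read | Medium: Assay buffer with matched DMSO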
KCNQ1 inh valid: KCNQ1 potassium channel inhibitors, confirmation, cell-based, Tl flux, duplicate | shares compounds with KCNQ1 inh | KCNQ1 cell line, FluxOR thallium flux fluorescence | inhibition, % at 10 µM | 1,600 compounds, 93% hits;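 active = primary screen active, with duplicate mean exceeding buffer control mean plus 3 SD of buffer wells, cut at about 28% in these data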
CHO KCNQ1 ctr: thallium flux effects in parental CHO cells, counter-screen for KCNQ1 inhibitor project, cell-based, Tl flux. 1,600 compounds, 21% hits. shares compounds with KCNQ1 inh. parental CHO-K1, FluxOR thallium flux fluorescence ratio; stronger effect = lower value; zero means no signal rise above baseline. fluorescence ratio (Tl flux) at 10 µM;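 active = mean of duplicate thallium-flux fluorescence ratios in parental host cells more than 5 SD below the buffer control mean, cut at about 0.38 in these data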;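 also: ratio is peak minus minimum fluorescence divided by baseline fluorescence; actives read low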
KCNQ1 APC inh: KCNQ1 channel inhibitors, confirmation, orthogonal assay, cell-based, automated electrophysiology; 490 compounds, 20% hits; shares compounds with KCNQ1 inh; KCNQ1-CHO cells, automated patch clamp current; calls only at 10 µM;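 active = KCNQ1 current drop exceeding 3 SD of negative control wells, seen in both duplicate runs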;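 also: steady state current during a 2 s step from -80 to +40 mV; negative values mean current inhibition and positive values mean potentiation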
KCNQ2 inh: KCNQ2 channel inhibition, selectivity assay for KCNQ1 inhibitor project, cell-based; shares compounds with KCNQ1 inh; KCNQ2 cells, FluxOR thallium flux fluorescence; inhibition, % at 10 µM; 1,600 compounds, 71% hits; AID 651746, 2012;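 active = mean percent inhibition of the KCNQ2 thallium signal more than 5 SD above the buffer-only control wells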;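 also: KCNQ2 expressed in CHO cells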
KCNQ1-KCNE1 inh: KCNQ1/KCNE1 channel inhibition, selectivity assay for KCNQ1 inhibitor project, CHO-K1 cells, thallium flux, FluxOR | shares compounds with KCNQ1 inh | FluxOR thallium flux fluorescence | inhibition, % at 10 µM | 1,600 compounds, 77% hits;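 active = mean percent inhibition of duplicate wells above the buffer-only control mean plus 3 SD of those controls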
A number is an active result.

How did Cc1ccc(C)c(COc2coc(CN3CCN(C(=O)c4ccco4)CC3)cc2=O)c1 do in these assays?
KCNK9 block: inactive; KCNK3 inh: inactive; KCNQ1 inh: inactive; Kir21 block: inactive; hERG protect: inactive; KCNQ1 act: inactive

What do the screens show for `Cc1cc(OCc2cc(C(=O)N3CCC(Oc4cccnc4)CC3)no2)cc(C)c1Cl`?
KCNK9 block: inactive; KCNK3 inh: inactive; KCNQ1 inh: 13; Kir21 block: inactive; hERG protect: inactive; KCNQ1 act: inactive; KCNQ1 inh valid: 148; CHO KCNQ1 ctr: 0.37; KCNQ2 inh: 124%; KCNQ1-KCNE1 inh: active

What do the screens show for `CCOc1ccc(CCNC(=O)COC(=O)C2CC2)cc1OCC`?
KCNK9 block: inactive; KCNK3 inh: inactive; KCNQ1 inh: inactive; Kir21 block: inactive; hERG protect: inactive; KCNQ1 act: inactive

Results for O=C(Nc1ccccn1)c1cc(-c2cccc(Cl)c2)nc2ccccc12 ?
KCNK9 block: inactive; KCNK3 inh: inactive; KCNQ1 inh: 7; Kir21 block: inactive; hERG protect: inactive; KCNQ1 act: inactive; KCNQ1 inh valid: 92; CHO KCNQ1 ctr: inactive; KCNQ1 APC inh: inactive; KCNQ2 inh: 115%; KCNQ1-KCNE1 inh: 151%

How did N#Cc1c(-c2cccs2)nc(SCc2ccc(Cl)cc2)[nH]c1=O do in these assays?
KCNK9 block: inactive; KCNK3 inh: inactive; KCNQ1 inh: 8; Kir21 block: inactive; hERG protect: inactive; KCNQ1 act: inactive; KCNQ1 inh valid: inactive; CHO KCNQ1 ctr: inactive; KCNQ2 inh: inactive; KCNQ1-KCNE1 inh: inactive

How did COc1ccc(-n2nc(C(=O)NCC(=O)N3CCN(c4ccccn4)CC3)c3ccccc3c2=O)cc1Cl do in these assays?
KCNK9 block: inactive; KCNK3 inh: inactive; KCNQ1 inh: inactive; Kir21 block: inactive; hERG protect: inactive; KCNQ1 act: inactive

How did NC(=O)c1cc2ccc(O)cc2oc1=NCc1ccccc1 do in these assays?
KCNK9 block: inactive; KCNK3 inh: inactive; KCNQ1 inh: 31; Kir21 block: inactive; hERG protect: inactive; KCNQ1 act: inactive; KCNQ1 inh valid: active; CHO KCNQ1 ctr: 0.048; KCNQ2 inh: inactive; KCNQ1-KCNE1 inh: inactive

What do the screens show for `O=C(CN1CCN(S(=O)(=O)N2CCOCC2)CC1)Nc1cc(Cl)cc(Cl)c1`?
KCNK9 block: inactive; KCNK3 inh: inactive; KCNQ1 inh: inactive; Kir21 block: inactive; hERG protect: inactive; KCNQ1 act: inactive

Results for Cc1ccccc1S(=O)(=O)Nc1nc2ccccc2nc1N1CCc2ccccc2C1 ?
KCNK9 block: inactive; KCNK3 inh: inactive; KCNQ1 inh: 7; Kir21 block: inactive; hERG protect: inactive; KCNQ1 act: inactive; KCNQ1 inh valid: 84; CHO KCNQ1 ctr: inactive; KCNQ2 inh: 92%; KCNQ1-KCNE1 inh: 122%
